The values that follow come from the RNAGym collection of RNA variant scans (doi:10.1126/science.aae0568).

To fix the notation:
B1: tRNA (parent)
chain: GUUCCGUUGGCGUAAUGGUAACGCGUCUCCCUCCUAAGGAGAAGACUGCGGGUUCGAGUCCCGUACGGAACG

Fewer inactive variants are shown than the library holds.

The variants in the data set derive from B1. As to the kind of experiment: yeast fitness relative to wild type (ratio to wild type); higher = fitter; tRNA-Arg(CCU), competitive growth, 37 C, YPD. The essentials: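 The tRNA-Arg(CCU) gene variants were made by chemical synthesis with a 3% per-site mutation rate at 69 sites and inserted at the native genomic locus of Saccharomyces cerevisiae. After pooling, the strains were competed in YPD at 37°C for 24 hours in six parallel replicates. Gene amplicons from the start population and each end population were read by 100-nucleotide paired-end sequencing, and Darwinian fitness relative to wild type was taken from genotype frequency changes. Genotypes needed ≥ 100 starting reads, and estimates < 0.5 were set to 0.5.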
On to GUUCCGUUGGCGUAAUGGUGAGGCGUCUCCCUCCUAAAGAGAAGACUGCGGGUUCGAGUCCCGUACGGAACG [A20G C22G G38A], for which the yeast fitness worked out at 0.539.
GUUCCGUUGGCGUAAUGGUGACGGGUCUCCCUCCUAAGGAGAAGACUGCGGGUUCGAGUCCCGUAUGGAACG [A20G C24G C66U]: the yeast fitness amounted to 0.527.
GUUCCGUUGGCGUAAUGGUGACGCGUCUCCCUCCUAAGGAGAUGACUGCGGGUUCGAGUCCCGCACGGAACG [A20G A43U U64C]: the yeast fitness turned out to be 0.704.
In the case of GUUCCGUUGGCGUAAUGGUCACGCGUCUCCCUCCUAAGGAGAAGACUGCGGGUUCGAGUCCCGUACGAACCG [A20C G68A A70C], the yeast fitness is 0.522.
Regarding GUUCCGUUGGCGUAAUGGUGAGGCGUGUCUGUCCUAAGGAGAAGACUGCGCGUUCGAGUCCCGUACGGAACG [A20G C22G C27G C30U C31G G51C], the yeast fitness was at most 0.5.
In the case of GUUCCGUUGGCGUAAUGGUGACGGGUCUCCCCCCUAAGGAGAAGACUGCGAGUUCGAGUCCCGUACGGAACG [A20G C24G U32C G51A] it was at most 0.5; in that of GUUCCGUUGGCGUAAUGGUGACGCGUUGCCCUCCUAAGGAGAAGACUGCGGGUUCGAGUCCCGUACGGAACG [A20G C27U U28G], 0.565; in that of GUUCCGUUGGCGUAAUGGUGACGCGUCUCCCUCCUAAGGAGAAGACUGCGGGUUCGCGUCCCGUACGGAACG [A20G A57C], 0.642.
For GUUCCGUUGGCGUAAUGGUCACGCGUCUCCCUCCUAAGGAGAAAACUGCGGGUUCAAGUCCCGUACGGAACG [A20C G44A G56A], the yeast fitness is 0.544.
As to GUUCCGUUGGCGUAAUGGUCACGCGUCUCCCUCCUAAGGAGAAGACUGCGGGUCUGAGUCCCGUACGGAACG [A20C U54C C55U], the yeast fitness is at most 0.5.
In the case of GUUCCGUUGGCGUAAUGGUGACGCGUCUCCCUCCUCAGGAGAAGACUGGGGGUCCGAGUCCCGUACGGAACG [A20G A36C C49G U54C] it was at most 0.5.
In the case of GUUCCGUUGGCGUAAUGGUGACGAGUCUCCCUCCUAAGGAGUAGACUGCGGGUUCGAGUCCCGUACGGAACG [A20G C24A A42U] it was 0.546.
In the case of GUUCCGUUGGCGUAAUGGUGACGCGUCUGCCUCCUAAGGAGAAGACUGCGGGUUCGAGUCCCGUACGAAACG [A20G C29G G68A], the yeast fitness was at most 0.5.
In the case of GUUCCGUUGGCGUAAUGGUCACGCGUCUCCCUCCUAAGGAGAAGACUGCGGGUGCGAGUCCCGUACGGAACG [A20C U54G] it was 0.539; in that of GUUCCGUUGGCGUAAUGGUCACGCGUCUCCCUCCUAAGGAGAAGACUGCGGCUUCGAGUCCCGUACGGAACG [A20C G52C], 0.583.
For GUUCCGUUGGCGUAAUGGUCACGCGUCUCCCUCCUAAGGAGAAGACUGCGGGUUCAAGUCCCGUGUGGAACG [A20C G56A A65G C66U], the yeast fitness was determined as 0.562.
In the case of GUUCCGUUGGCGUAAUGGUCACGCGUCACCCUCCUAAGGAGAAGACUGCGGGUUCGAGUCCCGUACGGAACG [A20C U28A] it was 0.672; in that of GUUCCGUUGGCGUAAUGGUCACGCCUCUCCCUCCUAACGAGAGGACUGCGGGUUCGAGUCCCGUACGGAACG [A20C G25C G38C A43G], at most 0.5; in that of GUUCCGUUGGCGUAAUGGUGACGCGUCUCCAUCGUAAGGAGAAGUCUGCGGGUUCGAGUCCCGUACGGAACG [A20G C31A C34G A45U], at most 0.5.
As for GUUCCGUUGGCGUAAUGGUCACGCGUCUCCCUCCUAAGGAGAAGACUGCGGGUUCGAGUCCCGUACGAAACG [A20C G68A], the yeast fitness is 0.843.
In the case of GUUCCGUUGGCGUAAUGGUCACGCGUCUCCCUCCUAAGGACAAGACUGCGGGUUCGAGUCCCGUAGGGAACG [A20C G41C C66G] it was at most 0.5; in that of GUUCCGUUGGCGUAAUGGUGACGCGUCUCCCUCCUAAGGAGAAGACUGCGGGUUCGCGUCCGGUAGGGAACG [A20G A57C C62G C66G], at most 0.5; in that of GUUCCGUUGGCGUAAUGGUGACGCGUCUCCCUCCUAAGGAGAAGUCUGCGGGUUCGAGUCCCCUACGGAACG [A20G A45U G63C], 0.539.
Turning to GUUCCGUUGGCGUAAUGGUGACGCGUCUCCUUCCUAAGGAGUAGAUUGCGGGUUCGAGUCCCGUAGGGAACG [A20G C31U A42U C46U C66G], the yeast fitness was 0.714.
As for GUUCCGUUGGCGUAAUGGUCACGCGUCUCCCUCCUAAGGAGAAGACUGCGGGUUCGAGUCCCGAACAGAACG [A20C U64A G67A], the yeast fitness was at most 0.5.
In the case of GUUCCGUUGGCGUAAUGGUGACGCGUCUGCCUCCUAAGGAGAAGACUGCGGGUUCGAGUCCCCUACGGAACG [A20G C29G G63C] it was at most 0.5; in that of GUUCCGUUGGCGUAAUGGUCACGCGGCUCCCUCCUAAGGAGAAGACUGCGGGUUCGAGUCCCGUACGGAACG [A20C U26G], 0.572.
Turning to GUUCCGUUGGCGUAAUGGUGAUGCGUCUCCCUCCUAAGGAGAAGACUGCCGGUUCGAGUCCCCUACCGAACG [A20G C22U G50C G63C G67C], the yeast fitness is at most 0.5.
In the case of GUUCCGUUGGCGUAAUGGUGACGCGUCUCCCUCCUAAGGAGCAGCCUGCGGGUUCGAGUCCCGUACGGAACG [A20G A42C A45C] it was at most 0.5; in that of GUUCCGUUGGCGUAAUGGUGACGCGUCUACCUCCUAAGGUGAAGACUGCGGGUUCGAGUCCGGUACGGAACG [A20G C29A A40U C62G], at most 0.5; in that of GUUCCGUUGGCGUAAUGGUCACGCGUCUCCCUCCUAAGCAGAAGACUGUGGGUUCGAGUCCCGUACGGAACG [A20C G39C C49U], at most 0.5.
GUUCCGUUGGCGUAAUGGUGACGCGUCUCCCUCCUACGGGGAAGACUGUGGGUUCGAGUCCCGUACGGAACG [A20G A37C A40G C49U]: the yeast fitness is at most 0.5.
In the case of GUUCCGUUGGCGUAAUGGUGACGCGUAUCCAUCCUAAGGAGAAGACUGCGGGUUCGAGUCCCGUACGGAACG [A20G C27A C31A] it was at most 0.5; in that of GUUCCGUUGGCGUAAUGGUGACGCGUCUCCCUCCUAAGGAGAAGACUGCGGGUUCGAGUCCCGUUCGCAACG [A20G A65U G68C], 0.556; in that of GUUCCGUUGGCGUAAUGGUGUCGCGUCUCCCUCCUAAGGAGAAGACUGCGGGUUCGAGUCCCGUACGGAUCG [A20G A21U A70U], at most 0.5.
In the case of GUUCCGUUGGCGUAAUGGUCACGCGUCUCCCUCCUAAGCAGAAGACUGCGGGUUCGAGUCCCGUACGGAACG [A20C G39C] it was 0.723.
In the case of GUUCCGUUGGCGUAAUGGUGACGCGUCUCCGUCCUAAGGAGAAGACUGCGGGUUCGAGUGCCGUACGGAACG [A20G C31G C60G] it was at most 0.5.
